Results published in ChEMBL document CHEMBL1629494, “New amino acid esters of salicylanilides active against MDR-TB and other microbes” (Eur J Med Chem, 2010).
≈ marks a conversion by molar mass, not a printed value.

Legend:
Type in all cases: functional
[1] = system: Mycobacterium tuberculosis; assay: Antimycobacterial activity against extensively drug resistant Mycobacterium tuberculosis Praha 131 after 21 days by micromethod; conditions: Praha 131, 504 h
In short: (§1)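 Clinical MDR/XDR M. tuberculosis strains, all resistant to INH, RIF, rifabutine and streptomycin, some with further resistances. Tested by the MIC micromethod across a concentration series descending from 1000.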

[2] = system: Mycobacterium tuberculosis; assay: Antimycobacterial activity against multidrug-resistant Mycobacterium tuberculosis 9449/2007 after 21 days by micromethod; conditions: 9449/2007, 504 h
In short: (§2)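 MDR M. tuberculosis strains, all resistant to INH, RIF, rifabutine and streptomycin (9449/2007 to these four). Micromethod with compounds added as DMSO solutions in a twofold series from 1000 μmol/L downward; lowest level used 1 μmol/L. Incubated at 37 °C and read at 14 and 21 days; MIC is the lowest concentration giving growth inhibition.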

[3] = system: Mycobacterium tuberculosis; assay: Antimycobacterial activity against multidrug-resistant Mycobacterium tuberculosis 357/2005 after 14 days by micromethod; conditions: 357/2005, 336 h; in short: as §1
[4] = system: Mycobacterium tuberculosis; assay: Antimycobacterial activity against multidrug-resistant Mycobacterium tuberculosis 53/2009 after 14 days by micromethod; conditions: 53/2009, 336 h; in short: as §1
[5] = Selectivity index, ratio of IC50 for human PBMC to MIC for multidrug-resistant Mycobacterium tuberculosis 362/1998
In short: (§3)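 SI = PBMC IC50 (MTT cytotoxicity) divided by the MIC against the named M. tuberculosis strain. MIC taken after 14 days of incubation at 37 °C by the micromethod.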

[6] = system: Mycobacterium tuberculosis; assay: Antimycobacterial activity against multidrug-resistant Mycobacterium tuberculosis 362/1998 after 21 days by micromethod; conditions: 362/1998, 504 h; in short: as §1
[7] = system: Mycobacterium tuberculosis; assay: Antimycobacterial activity against multidrug-resistant Mycobacterium tuberculosis 362/1998 after 14 days by micromethod; conditions: 362/199, 336 h; in short: as §1
[8] = system: Mycobacterium tuberculosis; assay: Antimycobacterial activity against extensively drug resistant Mycobacterium tuberculosis Praha 1 after 21 days by micromethod; conditions: Praha 1, 504 h; in short: as §1
[9] = system: Mycobacterium tuberculosis; assay: Antimycobacterial activity against multidrug-resistant Mycobacterium tuberculosis 9449/2007 after 14 days by micromethod; conditions: 9449/2007, 336 h; in short: as §2
[10] = system: Mycobacterium tuberculosis; assay: Antimycobacterial activity against extensively drug resistant Mycobacterium tuberculosis Praha 131 after 14 days by micromethod; conditions: Praha 131, 336 h; in short: as §1
[11] = Selectivity index, ratio of IC50 for human PBMC to MIC for multidrug-resistant Mycobacterium tuberculosis 9449/2007; in short: as §3
[12] = Selectivity index, ratio of IC50 for human PBMC to MIC for multidrug-resistant Mycobacterium tuberculosis 53/2009; in short: as §3
[13] = system: Mycobacterium tuberculosis; assay: Antimycobacterial activity against multidrug-resistant Mycobacterium tuberculosis 53/2009 after 21 days by micromethod; conditions: 53/2009, 504 h; in short: as §2
[14] = system: Mycobacterium tuberculosis; assay: Antimycobacterial activity against extensively drug resistant Mycobacterium tuberculosis Praha 1 after 14 days by micromethod; conditions: Praha 1, 336 h; in short: as §1
[15] = system: Mycobacterium tuberculosis; assay: Antimycobacterial activity against multidrug-resistant Mycobacterium tuberculosis 357/2005 after 21 days by micromethod; conditions: 357/2005, 504 h; in short: as §1
[16] = Selectivity index, ratio of IC50 for human PBMC to MIC for multidrug-resistant Mycobacterium tuberculosis 357/2005; in short: as §3

Row | SMILES | MIC [1] [µM] | MIC [2] [µM] | MIC [3] [µM] | MIC [4] [µM] | Selectivity Index [5] | MIC [6] [µM] | MIC [7] [µM] | MIC [8] [µM] | MIC [9] [µM] | MIC [10] [µM] | Selectivity Index [11] | Selectivity Index [12] | MIC [13] [µM] | MIC [14] [µM] | MIC [15] [µM] | Selectivity Index [16]
1 | CC(=O)N[C@@H](Cc1ccccc1)C(=O)Oc1ccc(Cl)cc1C(=O)Nc1ccc(Cl)c(Cl)c1 | 2 (≈ 1.01 µg/mL) | 4 (≈ 2.02 µg/mL) | 2 (≈ 1.01 µg/mL) | 1 (≈ 0.506 µg/mL) | 22 | 2 (≈ 1.01 µg/mL) | 1 (≈ 0.506 µg/mL) | 2 (≈ 1.01 µg/mL) | 2 (≈ 1.01 µg/mL) | 2 (≈ 1.01 µg/mL) | 22 | 22 | 2 (≈ 1.01 µg/mL) | 1 (≈ 0.506 µg/mL) | 2 (≈ 1.01 µg/mL) | 22
2 | CC(=O)N[C@@H](Cc1ccccc1)C(=O)Oc1ccc(Cl)cc1C(=O)Nc1ccc(C(F)(F)F)cc1 | 2 (≈ 1.01 µg/mL) | 2 (≈ 1.01 µg/mL) | 1 (≈ 0.505 µg/mL) | 1 (≈ 0.505 µg/mL) | 6.1 | 1 (≈ 0.505 µg/mL) | 1 (≈ 0.505 µg/mL) | 2 (≈ 1.01 µg/mL) | 2 (≈ 1.01 µg/mL) | 1 (≈ 0.505 µg/mL) | 6.1 | 6.1 | 1 (≈ 0.505 µg/mL) | 1 (≈ 0.505 µg/mL) | 2 (≈ 1.01 µg/mL) | 6.1
3 | CC(=O)N[C@@H](Cc1ccccc1)C(=O)Oc1ccc(Br)cc1C(=O)Nc1ccc(C(F)(F)F)cc1 | 2 (≈ 1.1 µg/mL) | 2 (≈ 1.1 µg/mL) | 2 (≈ 1.1 µg/mL) | 1 (≈ 0.549 µg/mL) | 24.1 | 1 (≈ 0.549 µg/mL) | 1 (≈ 0.549 µg/mL) | 2 (≈ 1.1 µg/mL) | 1 (≈ 0.549 µg/mL) | 2 (≈ 1.1 µg/mL) | 24.1 | 24.1 | 2 (≈ 1.1 µg/mL) | 1 (≈ 0.549 µg/mL) | 2 (≈ 1.1 µg/mL) | 24.1
4 | NNC(=O)c1ccncc1 [ISONIAZID] | 14.6 (≈ 2 µg/mL) | 58.3 (≈ 8 µg/mL) | 14.6 (≈ 2 µg/mL) | 14.6 (≈ 2 µg/mL) | – | 14.6 (≈ 2 µg/mL) | 14.6 (≈ 2 µg/mL) | 14.6 (≈ 2 µg/mL) | 58.3 (≈ 8 µg/mL) | 14.6 (≈ 2 µg/mL) | – | – | 14.6 (≈ 2 µg/mL) | 14.6 (≈ 2 µg/mL) | 14.6 (≈ 2 µg/mL) | –
